We go through 6 molecules from ChEMBL document CHEMBL1955761, “Privileged scaffolds or promiscuous binders: a comparative study on rhodanines and related heterocycles in medicinal chemistry” (J Med Chem, 2012).

What is called inhibition is the relative decrease from the control value, in per cent.

Assay [1] deals with Escherichia coli. Nature of the assay: Inhibition of Escherichia coli MurA using PEP as substrate assessed as inorganic phosphate release at 25 uM preincubated for 10 mins measured after 60 mins […].
The test system of assay [2] is Escherichia coli. The experiment in a line: Inhibition of Escherichia coli MetAP at 10 uM after 15 mins by fluorescence analysis.
The next assay concerns Dengue virus. The experiment in a line: Inhibition of Dengue virus NS2B-NS3 protease using Abz-NleKRRS-3-(NO2)Y as substrate at 50 uM preincubated for 15 mins measured every sec for 15 mins by fluorimetric analysis.
A further assay concerns the target Prothrombin (Bos taurus) (UniProt P00735). Nature of the assay: Inhibition of bovine plasma thrombin using Boc-Val-Pro-Arg-AMC as substrate at 25 uM preincubated for 15 mins measured after 10 mins by fluorimetric assay. Summed up:
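Purchased bovine plasma thrombin at 10 nM final, preincubated 15 min with 25 μM inhibitor; reaction started with 50 μM substrate. Buffer 50 mM Tris-HCl pH 7.5, 150 mM NaCl, 0.05% Tween 20. Triplicate, averaged.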

The source made the active and inactive calls.

Take `C/C(=C1/SC(=S)NC1=O)c1ccc2ccccc2c1`: the inhibition entry in the assay on Escherichia coli [1] and in the assay with Escherichia coli [2] was “inactive” in each case. The figures for the inhibition in the assay with Dengue virus and at Prothrombin (Bos taurus) were 42% and 23%, respectively.
Turning to `O=C1NC(=O)/C(=C/c2ccc(Cl)cc2Cl)N1`, the inhibition entry in the assay with Escherichia coli [1], with Escherichia coli [2] and on Prothrombin (Bos taurus) was “inactive” throughout. In addition, the inhibition with Dengue virus worked out at 15%.
On to `O=C1NC(=S)N/C1=C\c1ccc(Cl)s1`, for which the inhibition in the assay with Escherichia coli [1] came to 22%; in the assay on Dengue virus it was 42%; on Prothrombin (Bos taurus) it was 29%. Moreover, the inhibition result in the assay with Escherichia coli [2] is “inactive”.
`Cn1cc(/C=C2\NC(=O)NC2=O)c2ccccc21`: the inhibition result in the assay on Escherichia coli [1] and in the assay on Escherichia coli [2] was “inactive” throughout. In addition, the inhibition with Dengue virus stood at 34%; against Prothrombin (Bos taurus), 20%.
Consider `CN(C)c1ccc(/C=C2\SC(=O)NC2=O)cc1`, for which, in the assay on Escherichia coli [1], the inhibition result was “inactive”. Moreover, the values for the inhibition with Escherichia coli [2], in the assay with Dengue virus and against Prothrombin (Bos taurus) were 13%, 20% and 11%, respectively.
For `O=C1NC(=O)/C(=C2\CCOc3ccccc32)S1`, in that order: “inactive”, 11%, 35% and “inactive”.
